Data on 17 molecules can be found in ChEMBL document CHEMBL1143048, “Inhibition of monoamine oxidase B by selected benzimidazole and caffeine analogues” (Bioorg Med Chem, 2007).

SMILES strings stand for the structures. Calls of active or inactive are those of the source. The calls are words filed in the database; no cut-off is given here.

Target in the first assay: not listed separately
Put plainly: Inhibition baboon liver mitochondrial MAOB. Also noted: species or system Papio hamadryas. An outline of the steps: (§1)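 Mitochondrial fraction from baboon liver was used as the enzyme source, without MAO-A inactivation. Incubations were run in 100 mM sodium phosphate, pH 7.4, with 0.15 mg protein/mL, MMTP at four levels (30–120 μM), three inhibitor levels, and 4% DMSO final, for 15 min at 37 °C. Reactions were stopped with perchloric acid. MMDP⁺ was read at 420 nm, and Lineweaver-Burk plots were constructed.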
The term Ki denotes a measure of affinity in units of concentration, obtained from inhibition or displacement. `COc1ccc(/C=C/c2nc3ccccc3n2C)cc1` showed an inhibition constant Ki of 5.82 µM.
The molecule `Cn1c(=O)c2c(nc(/C=C/c3ccc(Cl)c(Cl)c3)n2C)n(C)c1=O` returned a Ki of 0.036 µM.
On the same count and under the same terms, the figure for `Cn1c(=O)c2c(nc(/C=C/c3cccc(Br)c3)n2C)n(C)c1=O` is 0.086 µM; for `Cn1c(=O)c2c(nc(/C=C/c3ccsc3)n2C)n(C)c1=O` it is 11.3 µM.
Consider `Cn1c(=O)c2c(nc(/C=C/c3cccs3)n2C)n(C)c1=O`, for which the Ki came out at 1.58 µM.
For the molecule `Cn1c(=O)c2c(nc3c4ccccc4ncn32)n(C)c1=O`, the Ki turned out to be 39.9 µM.
The same measure, in the same setting: the figure for `Cn1c(=O)c2c(nc(/C=C/c3ccco3)n2C)n(C)c1=O` is 39.7 µM; for `Cn1c(/C=C/c2ccc(Cl)cc2)nc2ccccc21` it is 2.83 µM; for `Cn1c(/C=C/c2ccc(C(F)(F)F)cc2)nc2ccccc21` it is 0.43 µM.
With `Cn1c(/C=C/c2ccc(F)cc2)nc2ccccc21`, the Ki worked out at 15 µM.
As to `Cn1c(/C=C/c2ccccc2)nc2ccccc21`, the Ki came to 18.7 µM.
`Cc1ccc(/C=C/c2nc3ccccc3n2C)cc1` registered a Ki of 3.26 µM.
In turn, `Cn1c(=O)c2c(nc(/C=C/c3cc(C(F)(F)F)cc(C(F)(F)F)c3)n2C)n(C)c1=O` gave a Ki of 0.239 µM.
In the case of `Cn1c(/C=C/c2ccc(Br)cc2)nc2ccccc21`, the Ki was 2.54 µM.
`Cc1nc2ccccc2[nH]1`: the Ki was determined as 1220 µM.
For the molecule `Cn1cnc2ccccc21`, the Ki was 2080 µM.

Another assay is filed under the species Papio hamadryas. Put plainly: Inhibition baboon liver mitochondrial MAOB upto 50 uM. The gist of the method: as §1
Turning to `CCn1c(=O)c2c(nc3c4ccccc4ncn32)n(CC)c1=O`, the outcome was inactive.
